Results from the M2OR odorant receptor database.

Tests used:
Conditions in all cases: stereoisomer not certain
OR10H4 (Homo sapiens) = biological target: T1, OR10H4 (Homo sapiens) (UniProt Q8NGA5)
T1 sequence (whole entry): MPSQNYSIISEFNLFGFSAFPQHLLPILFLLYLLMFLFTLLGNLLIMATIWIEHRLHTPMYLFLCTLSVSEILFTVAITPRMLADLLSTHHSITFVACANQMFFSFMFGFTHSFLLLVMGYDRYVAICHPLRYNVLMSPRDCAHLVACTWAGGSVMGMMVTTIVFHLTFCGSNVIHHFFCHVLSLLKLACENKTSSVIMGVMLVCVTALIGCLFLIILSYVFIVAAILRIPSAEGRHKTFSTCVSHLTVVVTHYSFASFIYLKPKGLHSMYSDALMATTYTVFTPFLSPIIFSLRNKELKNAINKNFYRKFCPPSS
Summary of the method: (§1)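 Transient luciferase assays in mammalian cell lines were common, though methods varied by source. The values come from published papers and their supplementary material, with extra details from the original authors when needed. Responsive refers to a measured signal the original authors judged statistically different from baseline, and non-responsive (inactive) to the remainder.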

OR10H5 (Homo sapiens) = biological target: T2, OR10H5 (Homo sapiens) (UniProt Q8NGA6)
T2 sequence (whole entry): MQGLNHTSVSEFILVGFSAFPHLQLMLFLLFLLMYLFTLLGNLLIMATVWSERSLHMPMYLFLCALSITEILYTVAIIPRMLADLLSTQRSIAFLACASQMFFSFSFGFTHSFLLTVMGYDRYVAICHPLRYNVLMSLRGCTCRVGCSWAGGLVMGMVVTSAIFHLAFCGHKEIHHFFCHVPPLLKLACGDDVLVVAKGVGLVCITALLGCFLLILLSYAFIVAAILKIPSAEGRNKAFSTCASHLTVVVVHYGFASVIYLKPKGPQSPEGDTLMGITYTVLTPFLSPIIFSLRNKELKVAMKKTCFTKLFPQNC
Summary of the method: as §1

OR10J1 (Homo sapiens) = biological target: T3, OR10J1 (Homo sapiens) (UniProt P30954)
T3 sequence (whole entry): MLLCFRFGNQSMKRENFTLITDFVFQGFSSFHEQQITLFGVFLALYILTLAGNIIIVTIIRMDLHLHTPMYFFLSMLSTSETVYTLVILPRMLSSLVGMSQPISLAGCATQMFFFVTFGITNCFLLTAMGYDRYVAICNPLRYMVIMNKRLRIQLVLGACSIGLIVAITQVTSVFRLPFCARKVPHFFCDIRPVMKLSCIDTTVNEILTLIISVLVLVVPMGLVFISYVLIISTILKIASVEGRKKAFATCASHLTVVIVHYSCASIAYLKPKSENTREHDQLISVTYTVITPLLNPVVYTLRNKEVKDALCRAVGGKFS
Summary of the method: as §1

OR10J3 (Homo sapiens) = biological target: T4, OR10J3 (Homo sapiens) (UniProt Q5JRS4)
T4 sequence (whole entry): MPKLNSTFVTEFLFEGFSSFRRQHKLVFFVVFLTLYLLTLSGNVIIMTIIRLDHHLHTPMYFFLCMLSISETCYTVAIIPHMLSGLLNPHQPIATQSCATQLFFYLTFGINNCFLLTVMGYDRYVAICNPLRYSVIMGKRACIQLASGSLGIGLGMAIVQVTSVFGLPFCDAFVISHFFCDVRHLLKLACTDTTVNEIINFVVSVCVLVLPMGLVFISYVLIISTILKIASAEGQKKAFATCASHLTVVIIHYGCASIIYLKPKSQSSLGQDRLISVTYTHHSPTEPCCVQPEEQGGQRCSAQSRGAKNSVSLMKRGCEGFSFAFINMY
Summary of the method: as §1

OR10J5 (Homo sapiens) = biological target: T5, OR10J5 (Homo sapiens) (UniProt Q8NHC4)
T5 sequence (whole entry): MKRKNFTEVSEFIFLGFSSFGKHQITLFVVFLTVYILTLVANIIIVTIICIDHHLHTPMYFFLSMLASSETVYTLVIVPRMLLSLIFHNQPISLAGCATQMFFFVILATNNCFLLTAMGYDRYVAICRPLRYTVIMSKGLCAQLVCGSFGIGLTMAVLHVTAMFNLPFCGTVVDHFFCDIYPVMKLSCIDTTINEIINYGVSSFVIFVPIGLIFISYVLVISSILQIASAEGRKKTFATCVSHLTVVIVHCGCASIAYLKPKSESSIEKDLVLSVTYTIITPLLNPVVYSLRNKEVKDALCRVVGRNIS
Summary of the method: as §1

OR10K1 (Homo sapiens) = biological target: T6, OR10K1 (Homo sapiens) (UniProt Q8NGX5)
T6 sequence (whole entry): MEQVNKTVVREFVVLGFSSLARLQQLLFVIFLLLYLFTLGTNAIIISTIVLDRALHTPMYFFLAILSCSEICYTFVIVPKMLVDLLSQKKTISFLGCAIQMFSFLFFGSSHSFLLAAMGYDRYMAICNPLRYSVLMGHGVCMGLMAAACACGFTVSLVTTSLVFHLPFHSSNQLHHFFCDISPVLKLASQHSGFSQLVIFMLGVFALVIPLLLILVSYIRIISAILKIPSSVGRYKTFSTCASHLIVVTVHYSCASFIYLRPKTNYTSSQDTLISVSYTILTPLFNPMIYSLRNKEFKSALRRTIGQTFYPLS
Summary of the method: as §1

OR10K2 (Homo sapiens) = biological target: T7, OR10K2 (Homo sapiens) (UniProt Q6IF99)
T7 sequence (whole entry): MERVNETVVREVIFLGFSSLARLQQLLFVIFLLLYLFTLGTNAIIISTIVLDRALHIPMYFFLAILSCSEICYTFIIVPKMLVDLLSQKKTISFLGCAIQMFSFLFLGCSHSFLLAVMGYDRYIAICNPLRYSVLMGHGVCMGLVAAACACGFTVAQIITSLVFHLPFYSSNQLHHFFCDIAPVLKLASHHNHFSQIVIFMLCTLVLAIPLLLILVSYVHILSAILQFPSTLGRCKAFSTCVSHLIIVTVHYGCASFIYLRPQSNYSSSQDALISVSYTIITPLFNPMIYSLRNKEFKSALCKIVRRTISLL
Summary of the method: as §1

OR10P1 (Homo sapiens) = biological target: T8, OR10P1 (Homo sapiens) (UniProt Q8NGE3)
T8 sequence (whole entry): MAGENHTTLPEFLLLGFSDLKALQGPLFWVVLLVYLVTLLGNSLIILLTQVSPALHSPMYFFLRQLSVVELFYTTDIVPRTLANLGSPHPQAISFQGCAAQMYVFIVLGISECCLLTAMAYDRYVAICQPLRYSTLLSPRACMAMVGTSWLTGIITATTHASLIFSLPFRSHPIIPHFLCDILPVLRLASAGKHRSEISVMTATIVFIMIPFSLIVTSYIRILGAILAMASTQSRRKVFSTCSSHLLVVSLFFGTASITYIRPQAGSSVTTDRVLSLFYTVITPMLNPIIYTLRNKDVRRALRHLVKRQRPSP
Summary of the method: as §1

OR10Q1 (Homo sapiens) = biological target: T9, OR10Q1 (Homo sapiens) (UniProt Q8NGQ4)
T9 sequence (whole entry): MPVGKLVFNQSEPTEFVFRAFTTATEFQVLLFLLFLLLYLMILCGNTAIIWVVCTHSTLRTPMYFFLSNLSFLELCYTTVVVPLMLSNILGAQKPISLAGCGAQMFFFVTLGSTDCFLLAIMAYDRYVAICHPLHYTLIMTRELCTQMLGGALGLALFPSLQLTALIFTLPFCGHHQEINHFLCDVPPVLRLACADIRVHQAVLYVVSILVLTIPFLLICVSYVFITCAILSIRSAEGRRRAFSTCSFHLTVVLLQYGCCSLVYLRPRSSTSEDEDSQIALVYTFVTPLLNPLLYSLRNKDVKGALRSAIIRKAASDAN
Summary of the method: as §1

Measured: odorant receptor agonist call

CC(CO)CS (centres undefined)
inactive: all assays above
